Experimental data of several laboratories.
Protocols differ between the studies behind these lines.
Target: 5-hydroxytryptamine receptor 2B (HTR2B, Homo sapiens, UniProt P41595)

SMILES | assay | setting | measurement | result
Clc1ccc2c(C3CCN(CCc4c[nH]c5ccccc45)CC3)c[nH]c2c1 | ligand displacement, radioligand | 10 µM | inhibition | 100%
Cn1cncc1[C@@](O)(COc1ccc(C#N)cc1-c1ccc(OC(F)(F)F)cc1)c1ccc(C#N)cc1 | ligand displacement | 10 µM | inhibition | 18.6%
c1ccc(C(NCCNC(c2ccccc2)c2ccccc2)c2ccccc2)cc1 | ligand displacement | 10 µM | inhibition | 79%
COCc1c(-c2cc3cc(C)cc(OC)c3s2)c2c(N)ncnn2c1CN1CCNC(=O)C1 | ligand displacement, radioligand | 10 µM | inhibition | 84%
CCOc1ccccc1NC(=O)c1ccccc1NS(=O)(=O)C1CC1 | ligand displacement, radioligand | 10 µM | inhibition | 63%
CCN(CC)CCCC[C@H](NC(=O)[C@H](CC(C)C)NC(=O)[C@H](C)NC(=O)[C@H](Cc1ccccc1)NC(=O)c1ccc(C(C)(C)C)cc1)C(=O)N[C@@H](CO)C(=O)OC | ligand displacement, radioligand | 10 µM | inhibition | 7%
CC(C)N1CCC[C@H]1CNC(=O)c1cn(C2CCCC2)c(=O)c2c1c1ccccc1n2C | ligand displacement, radioligand | 10 µM | inhibition | 41%
COc1cc2c3c(c1OC)-c1cc4c(cc1CC3N(C)CC2)OCO4 (racemic) | ligand displacement, radioligand | 10 µM | inhibition | 92.8%
CC(Cc1ccccc1)NCCn1cnc2c1c(=O)n(C)c(=O)n2C (centres unmarked) | ligand displacement, radioligand | 10 µM | inhibition | 23%
C[C@H](C(=O)N[C@H]1COc2ccccc2[C@@H]1S(C)(=O)=O)c1ccc(F)cc1 | ligand displacement | 10 µM | inhibition | -9%
COCCN(CCOC)C(=O)[C@@]12C[C@@H]1[C@@H](n1cnc3c(N)nc(Cl)nc31)[C@H](O)[C@@H]2O | ligand displacement, radioligand | 10 µM | inhibition | 36%
N#CC1(c2ccccn2)CCN(Cc2cc(C(=O)O)c(=O)n3ccccc23)CC1 | ligand displacement | 10 µM | inhibition | 3.23%
Nc1ncc(-c2nc(N3CCOCC3)nc(N3CCOCC3)n2)c(C(F)F)n1 | cell-free assay, radioligand | 10 µM | remaining signal | 94.1%
CCC(N)Cc1cc(OC)c(COC)cc1OC (centres unmarked) | G protein activation, agonist, BRET | – | Emax | 43%
